Data published in ChEMBL document CHEMBL4342513, “Implementation of the CYP Index for the Design of Selective Tryptophan-2,3-dioxygenase Inhibitors” (ACS Med Chem Lett, 2020).
Values after ≈ are worked out from the molar mass of the structure shown.

Legend:
[1] = biological target: T1, Tryptophan 2,3-dioxygenase (Homo sapiens, UniProt P48775); assay: Inhibition of TDO in human SW48 cells after 24 hrs by NFK green reagent based assay; assay type: cell-based
[2] = biological target: Indoleamine 2,3-dioxygenase 1 (Homo sapiens, UniProt P14902); assay: Inhibition of IDO1 in human A172 cells after 24 hrs in presence of IFNgamma by NFK green reagent based assay; assay type: cell-based
Sequence of Indoleamine 2,3-dioxygenase 1 (P14902 whole entry): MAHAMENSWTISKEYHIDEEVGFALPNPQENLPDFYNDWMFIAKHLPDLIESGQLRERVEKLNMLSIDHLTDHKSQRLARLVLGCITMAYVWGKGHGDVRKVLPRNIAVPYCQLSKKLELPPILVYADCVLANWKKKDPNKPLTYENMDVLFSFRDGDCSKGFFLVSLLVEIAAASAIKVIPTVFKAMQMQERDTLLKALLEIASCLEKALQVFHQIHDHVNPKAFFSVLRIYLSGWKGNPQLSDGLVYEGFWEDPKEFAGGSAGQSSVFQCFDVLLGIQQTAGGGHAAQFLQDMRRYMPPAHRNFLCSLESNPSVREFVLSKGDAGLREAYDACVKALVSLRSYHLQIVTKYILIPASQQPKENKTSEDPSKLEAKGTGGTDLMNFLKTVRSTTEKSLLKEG

[3] = organism: Homo sapiens; assay: Selectivity index, ratio of EC50 for inhibition of IDO1 in human A172 cells in presence of IFNgamma to EC50 for inhibition of TDO in human SW48 cells; assay type: cell-based
[4] = Lipophilicity, log D of compound at pH 7.4; assay type: physicochemical; conditions: buffer
[5] = Clearance in human liver microsomes; assay type: ADME, Microsome
In short: (§1)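 Clearance was measured in liver microsome incubations from human, rat and mouse. It is expressed as scaled clearance in mL/min/kg.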

[6] = Clearance in rat liver microsomes; assay type: ADME, Microsome; in short: as §1
[7] = Clearance in mouse liver microsomes; assay type: ADME, Microsome; in short: as §1
[8] = biological target: Cytochrome P450 3A4 (Homo sapiens, UniProt P08684); assay: Inhibition of CYP3A4 (unknown origin); assay type: ADME
Sequence of Cytochrome P450 3A4 (P08684 whole entry): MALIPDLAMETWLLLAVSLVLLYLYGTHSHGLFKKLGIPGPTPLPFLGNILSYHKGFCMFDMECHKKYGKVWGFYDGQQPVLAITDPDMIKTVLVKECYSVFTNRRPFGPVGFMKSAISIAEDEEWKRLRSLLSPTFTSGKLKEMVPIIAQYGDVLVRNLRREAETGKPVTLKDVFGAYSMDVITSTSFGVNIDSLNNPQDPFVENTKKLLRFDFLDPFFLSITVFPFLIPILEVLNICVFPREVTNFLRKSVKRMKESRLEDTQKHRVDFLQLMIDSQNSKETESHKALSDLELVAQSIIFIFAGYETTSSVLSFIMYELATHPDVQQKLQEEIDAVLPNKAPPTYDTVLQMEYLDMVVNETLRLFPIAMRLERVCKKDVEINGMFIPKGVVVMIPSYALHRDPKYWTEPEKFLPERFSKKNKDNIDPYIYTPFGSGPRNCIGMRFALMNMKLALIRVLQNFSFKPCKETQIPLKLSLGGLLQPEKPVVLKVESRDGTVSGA

[9] = organism: Homo sapiens; assay: Selectivity index, ratio of IC50 for inhibition of CYP3A4 (unknown origin) to EC50 for inhibition of EC50 for inhibition of TDO in human SW48 cells; assay type: cell-based
[10] = biological target: T1, Tryptophan 2,3-dioxygenase; assay: Inhibition of recombinant human TDO using L-tryptophan as substrate preincubated for 5 mins followed by substrate addition and measured after 15 mins by RapidFire-Mass spectrometry
[11] = Apparent permeability across apical to basolateral side in MDCK cells; assay type: ADME, cell-based, Canis lupus familiaris; conditions: dog
[12] = Kinetic solubility of compound; assay type: physicochemical; conditions: read-out: Kinetic_solubility
[13] = Clearance in iv dosed mouse plasma; assay type: ADME, organism-based
In short: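 Compounds were given to mice as discrete (single-compound) intravenous doses. Plasma clearance (CLp) is expressed in mL/min/kg.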

[14] = Protein binding in mouse plasma assessed as unbound fraction; assay type: ADME, cell-free
[15] = Unbound clearance in mouse plasma; assay type: ADME, cell-free
[16] = Volume of distribution at steady state in mouse; assay type: ADME, organism-based; conditions: in vivo, read-out: Vdss
[17] = Half life in mouse; assay type: ADME, organism-based; conditions: in vivo
[18] = Oral bioavailability in mouse at 1 mg/kg dosed as cassette formulation; assay type: ADME, organism-based; conditions: in vivo
[19] = AUC (infinity) in mouse; assay type: ADME, organism-based; parameters: time infinity; conditions: in vivo
[20] = AUC (infinity) in mouse at 10 mg/kg; assay type: ADME, organism-based; parameters: dose 10 mg/kg, time infinity; conditions: in vivo
[21] = Oral bioavailability in mouse at 5 mg/kg; assay type: ADME, organism-based; conditions: in vivo
[22] = AUC (infinity) in mouse at 30 mg/kg; assay type: ADME, organism-based; parameters: dose 30 mg/kg, time infinity; conditions: in vivo
[23] = AUC (infinity) in mouse at 100 mg/kg; assay type: ADME, organism-based; parameters: dose 100 mg/kg, time infinity; conditions: in vivo
[24] = Cmax in mouse at 10 mg/kg; assay type: ADME, organism-based; parameters: dose 10 mg/kg; conditions: in vivo
[25] = Cmax in mouse at 30 mg/kg; assay type: ADME, organism-based; parameters: dose 30 mg/kg; conditions: in vivo
[26] = Cmax in mouse at 100 mg/kg; assay type: ADME, organism-based; parameters: dose 100 mg/kg; conditions: in vivo
[27] = test system: Mus musculus; assay: In vivo inhibition of TDO in mouse assessed as blood tryptophan levels by measuring AUC at 10 mg/kg (reference value: 570 microM.hr); assay type: functional, organism-based
In short: (§2)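 Mouse pharmacodynamic study with escalating doses up to 100 mg/kg and a vehicle-treated comparison group. Blood tryptophan concentration was followed over time.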

[28] = test system: Mus musculus; assay: In vivo inhibition of TDO in mouse assessed as blood tryptophan levels by measuring AUC at 30 mg/kg (reference value: 570 microM.hr); assay type: functional, organism-based; in short: as §2
[29] = test system: Mus musculus; assay: In vivo inhibition of TDO in mouse assessed as blood tryptophan levels by measuring AUC at 100 mg/kg (reference value: 570 microM.hr); assay type: functional, organism-based; in short: as §2
[30] = test system: Mus musculus; assay: In vivo inhibition of TDO in mouse assessed as blood tryptophan levels by measuring Cmax at 10 mg/kg (reference value: 340 microM); assay type: functional, organism-based; parameters: dose 10 mg/kg; in short: as §2
[31] = test system: Mus musculus; assay: In vivo inhibition of TDO in mouse assessed as blood tryptophan levels by measuring Cmax at 30 mg/kg (reference value: 340 microM); assay type: functional, organism-based; parameters: dose 30 mg/kg; in short: as §2
[32] = test system: Mus musculus; assay: In vivo inhibition of TDO in mouse assessed as blood tryptophan levels by measuring Cmax at 100 mg/kg (reference value: 340 microM); assay type: functional, organism-based; parameters: dose 100 mg/kg; in short: as §2

T1 sequence (P48775 whole entry): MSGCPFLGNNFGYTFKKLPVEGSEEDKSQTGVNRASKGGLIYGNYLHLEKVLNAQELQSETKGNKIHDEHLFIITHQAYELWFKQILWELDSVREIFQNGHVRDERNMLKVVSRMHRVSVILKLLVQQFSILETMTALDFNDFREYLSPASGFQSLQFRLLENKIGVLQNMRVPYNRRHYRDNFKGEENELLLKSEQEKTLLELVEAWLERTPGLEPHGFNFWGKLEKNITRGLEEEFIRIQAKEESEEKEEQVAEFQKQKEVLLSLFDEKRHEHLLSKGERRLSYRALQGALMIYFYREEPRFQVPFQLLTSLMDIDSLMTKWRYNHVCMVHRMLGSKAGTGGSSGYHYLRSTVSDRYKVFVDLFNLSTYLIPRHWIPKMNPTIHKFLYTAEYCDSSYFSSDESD

C[C@H]([C@H](O)C1CCCCC1)[C@H]1c2ccccc2-c2cncn21
EC50 [1]: 62 nM
EC50 [2]: 670 nM
Ratio EC50 [3]: 11
logD [4]: 3.9
CLhep predicted [5]: 16 mL/min/kg
CLhep predicted [6]: 42 mL/min/kg
CLhep predicted [7]: 75 mL/min/kg

O[C@@H]1CCOC[C@H]1[C@H]1c2ccccc2-c2cncn21
EC50 [2]: 2900 nM
Ratio EC50 [3]: 14
logD [4]: 1.5
IC50 [8]: 650 nM
Ratio IC50/EC50 [9]: 3.1

NC(=O)c1ccc2c(c1)[C@@H](O)[C@H]([C@H]1c3ccccc3-c3cncn31)CC2
EC50 [1]: 35 nM
EC50 [2]: 2600 nM
Ratio EC50 [3]: 74
CLhep predicted [5]: 7.4 mL/min/kg
CLhep predicted [6]: 26 mL/min/kg
CLhep predicted [7]: 67 mL/min/kg
IC50 [8]: 3600 nM
Ratio IC50/EC50 [9]: 100

OCCn1c2ccccc2c2cncn21
IC50 [10]: 20 nM

O[C@@H]1COCC[C@H]1[C@H]1c2ccccc2-c2cncn21
EC50 [1]: 72 nM
EC50 [2]: 1600 nM
Ratio EC50 [3]: 22
logD [4]: 1.3
IC50 [8]: 600 nM
Ratio IC50/EC50 [9]: 8.3

O[C@@H]1c2nonc2CC[C@H]1[C@H]1c2ccccc2-c2cncn21
EC50 [1]: 54 nM
EC50 [2]: 4600 nM
Ratio EC50 [3]: 85
CLhep predicted [5]: < 3.9 mL/min/kg
CLhep predicted [6]: 33 mL/min/kg
CLhep predicted [7]: 45 mL/min/kg
IC50 [8]: 8200 nM
Ratio IC50/EC50 [9]: 150
Papp A→B [11]: 23 ×10⁻⁶ cm/s
solubility kinetic [12]: 165 µM (≈ 48.6 µg/mL)
clearance [13]: 63 mL/min/kg
fraction unbound [14]: 0.27
CL free [15]: 230 mL/min/kg
Vd [16]: 1.1 L/kg
half-life [17]: 12.6 min
bioavailability [18]: < 5%
AUC ([19]; BLD = below limit of detection): Bld

OCCC1c2ccccc2-c2cnsc21 (stereo unspecified)
IC50 [10]: 7000 nM

OCCn1c2ccccc2n2cnnc12
IC50 [10]: 17000 nM

OCCC1c2ccccc2-n2cncc21 (stereo unspecified)
IC50 [10]: 60 nM

O[C@@H]1c2cnccc2CC[C@H]1[C@H]1c2ccccc2-c2cncn21
AUC(0-inf) [20]: 5 µM·h
EC50 [1]: 50 nM
EC50 [2]: 1400 nM
Ratio EC50 [3]: 28
CLhep predicted [5]: 6.9 mL/min/kg
CLhep predicted [6]: 38 mL/min/kg
CLhep predicted [7]: 71 mL/min/kg
IC50 [8]: 2400 nM
Ratio IC50/EC50 [9]: 48
Papp A→B [11]: 11 ×10⁻⁶ cm/s
solubility kinetic [12]: 139 µM (≈ 42.2 µg/mL)
clearance [13]: 29 mL/min/kg
fraction unbound [14]: 0.07
CL free [15]: 410 mL/min/kg
Vd [16]: 1.4 L/kg
half-life [17]: 37.2 min
bioavailability [18]: 68%
AUC(0-inf) [19]: 0.34 µM·h
bioavailability [21]: 78%
AUC(0-inf) [22]: 35 µM·h
AUC(0-inf) [23]: 210 µM·h
Cmax [24]: 4.1 µM
Cmax [25]: 21.2 µM
Cmax [26]: 70 µM
AUC [27]: 139000 ng·h/mL
AUC [28]: 229000 ng·h/mL
AUC [29]: 404000 ng·h/mL
Cmax [30]: 420 µM
Cmax [31]: 560 µM
Cmax [32]: 540 µM

O[C@@H]1CCCC[C@H]1[C@H]1c2ccccc2-c2cncn21
EC50 [1]: 50 nM
EC50 [2]: 720 nM
Ratio EC50 [3]: 14
logD [4]: 2.7
CLhep predicted [5]: 9.7 mL/min/kg
CLhep predicted [6]: 37 mL/min/kg
CLhep predicted [7]: 62 mL/min/kg

CS(=O)(=O)c1ccc2c(c1)[C@@H](O)[C@H]([C@H]1c3ccccc3-c3cncn31)CC2
EC50 [1]: 39 nM
EC50 [2]: 880 nM
Ratio EC50 [3]: 23
CLhep predicted [5]: 6.6 mL/min/kg
CLhep predicted [6]: 33 mL/min/kg
CLhep predicted [7]: 64 mL/min/kg
IC50 [8]: 6000 nM
Ratio IC50/EC50 [9]: 150

CS(=O)(=O)N1CC[C@@H]([C@H]2c3ccccc3-c3cncn32)[C@H](O)C1
EC50 [1]: 87 nM
EC50 [2]: 970 nM
Ratio EC50 [3]: 11
logD [4]: 0.7
IC50 [8]: > 10000 nM
Ratio IC50/EC50 [9]: > 120

O[C@@H]1CC[C@H]1[C@H]1c2ccccc2-c2cncn21
EC50 [1]: 36 nM
EC50 [2]: 1400 nM
Ratio EC50 [3]: 67
logD [4]: 1.7
CLhep predicted [5]: 5.9 mL/min/kg
CLhep predicted [6]: 27 mL/min/kg
CLhep predicted [7]: 59 mL/min/kg

CC(C)([C@H](O)c1ncco1)[C@H]1c2ccccc2-c2cncn21
EC50 [1]: 71 nM
logD [4]: 2.3
Ratio IC50/EC50 [9]: < 2

O[C@@H]1CCC[C@H]1[C@H]1c2ccccc2-c2cncn21
EC50 [1]: 70 nM
EC50 [2]: 2200 nM
Ratio EC50 [3]: 31
logD [4]: 2.2
CLhep predicted [5]: 5 mL/min/kg
CLhep predicted [6]: 35 mL/min/kg
CLhep predicted [7]: 59 mL/min/kg

OCCC1c2ccccc2-c2cncn21 (stereo unspecified)
IC50 [10]: 20 nM
